Assay outcomes as filed in PubChem BioAssay.
An excerpt weighted towards active compounds, which were near 3.8% of everything screened.
KCNK3 inh – human KCNK3 channel inhibition, primary screen | O14649 | CHO-KCNK3 thallium flux, FluxOR fluorescence; active compounds read low | B-score at 10 µM | 340,000 compounds, 0.84% hits | AID 602410;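 active = B-score under library mean minus 4 SD, starting fluorescence ratio at most library mean plus 5 SD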;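 note: more negative B-score means stronger inhibition of thallium flux through KCNK3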
KCNQ1 act – potentiates or activates the human KCNQ1 potassium channel; P51787; CHO-K1 KCNQ1, thallium flux FluxOR fluorescence; active compounds read high; B-score at 10 µM; 310,000 compounds, 0.35% hits;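 active = fluorescence ratio B-score, a plate-corrected score, at least three library SD, with initial intensity B-score within 5 SD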
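Assay system: stable KCNQ1 CHO-K1 line; medium: assay buffer, equal DMSO in all wells; timing: 90 min dye loading and 20 min compound exposure, both at room temperature; technique: kinetic FluxOR thallium fluorescence, 10-s 1-Hz baseline, 110-s post-stimulus read; read-out basis: B score of baseline-normalized fluorescence ratio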
hERG protect – shields human hERG channel from block by proarrhythmic agents; Q12809; CHO-hERG, FluxOR thallium flux, dofetilide IC70 present; activation (rescue from dofetilide block), less the hit threshold, % at 10 µM; 310,000 compounds, 0.51% hits;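 active = activation above the mean of controls blocked by dofetilide plus 5 SD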;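 note: thallium influx through hERG after potassium depolarization seen as dye fluorescence rise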
KCNK9 inh – inhibitors of human KCNK9 two-pore domain potassium channel. Q9NPC2. B-score at 10 µM. 310,000 compounds, 1.2% hits. AID 488922. HEK293 KCNK9, FluxOR thallium flux fluorescence; active compounds read low;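 active = ratio B-score over 3 SD below the library mean, with starting fluorescence within 5 SD of its mean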;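 note: negative B-score means less thallium flux so channel inhibition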
Kir21 block – Kir2.1 (mouse) channel inhibition | HEK293-Kir2.1, FluxOR thallium flux fluorescence; active compounds read low | AID 1672 | 310,000 compounds, 0.85% hits | B-score at 10 µM;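 active = fluorescence ratio B-score at or below minus 3 SD of library scores, with starting-brightness B-score within 2 SD, cut at about -4.2 in these data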;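 note: channel flux triggered by added potassium and thallium sulfate stimulus; B-score of peak minus minimum fluorescence over baseline after thallium stimulus; more negative B-score means stronger Kir2.1 block with less thallium influx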
Target sequence (P35561 whole entry, looked up): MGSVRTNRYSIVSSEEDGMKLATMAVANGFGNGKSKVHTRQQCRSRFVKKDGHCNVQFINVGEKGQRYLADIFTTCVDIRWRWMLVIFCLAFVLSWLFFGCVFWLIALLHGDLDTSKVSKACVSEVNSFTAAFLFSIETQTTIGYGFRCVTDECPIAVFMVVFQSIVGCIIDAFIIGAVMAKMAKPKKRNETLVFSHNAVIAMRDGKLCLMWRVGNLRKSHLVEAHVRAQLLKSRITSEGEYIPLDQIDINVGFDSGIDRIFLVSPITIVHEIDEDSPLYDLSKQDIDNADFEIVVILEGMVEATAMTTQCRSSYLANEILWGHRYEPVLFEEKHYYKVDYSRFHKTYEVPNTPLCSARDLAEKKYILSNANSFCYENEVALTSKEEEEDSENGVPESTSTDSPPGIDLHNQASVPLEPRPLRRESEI
KCNQ1 block – inhibitors of human KCNQ1 potassium channel; P51787; CHO-K1 KCNQ1, FluxOR thallium flux fluorescence; active compounds read high; B-score at 10 µM; 310,000 compounds, 1.3% hits; AID 2642;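 active = compounds whose thallium flux B-score, printed positive for inhibition, exceeds three library SD while starting fluorescence stays within three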;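 note: channel opened by potassium depolarization with thallium stimulus after 20 min compound exposure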
KCNK3 inh conf – human KCNK3 channel inhibition, confirmation assay. shares compounds with KCNK3 inh. CHO-KCNK3 thallium flux, FluxOR fluorescence; 0% buffer, 100% carvedilol maximal block. ratio percent of control, % at 10 µM. 2,400 compounds, 99% hits;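 active = ratio percent of control, averaged over triplicates, above buffer control mean plus 5 SD, cut at about 64% in these data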;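 note: ratio is the fluorescence rise from min to max over baseline after thallium stimulus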
KCNK3 noninduced – counter-screen for KCNK3 inhibitors: effect in non-induced cells; shares compounds with KCNK3 inh; non-induced KCNK3 parental cells, FluxOR thallium flux; active compounds read low; thallium flux ratio (lower = more inhibition) at 10 µM; 2,400 compounds, 40% hits;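 active = thallium flux ratio, averaged over three wells, more than 5 SD below the buffer control mean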;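 note: host cells are CHO cells without KCNK3 induction; ratio is peak minus trough fluorescence over baseline then normalized to buffer controls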
Active calls of the source: *; i = inactive; / = no result given.

SMILES	KCNK3 inh	KCNQ1 act	hERG protect	KCNK9 inh	Kir21 block	KCNQ1 block	KCNK3 inh conf	KCNK3 noninduced
CC1CCC(C(C)C)C(OC(=O)CSc2nnc(N)s2)C1 (centres undefined)	-9.7*	i	-8	i	-4.2*	i	110*	i
O=C(NCCCCO)c1ccc2c3c(cccc13)CC2	i	i	-15	i	0.32	i	/	/
O=C1c2ccccc2C(Nc2ccc(F)c(Cl)c2)N1Cc1ccco1 (centres undefined)	-8.7*	i	-13	i	-1.8	i	98*	i
O=C(Cn1nc(-c2ccccc2)nc1-c1ccccc1)OC1CCCCC1	-10*	i	-10	i	-0.25	i	104*	i
CC(C)Cn1c(N)c(C(=O)COC(=O)c2ccc(Cl)cc2)c(=O)n(C)c1=O	i	i	-14	i	1.6	i	/	/
Cc1ccc(C(C#N)c2ccc(C(=O)c3ccc(F)cc3)cc2)cc1 (centres undefined)	-8.8*	i	-14	i	0.72	13*	99*	0.12*
Oc1ccc(Cl)cc1-c1cc(-c2cccc(Br)c2)n[nH]1	i	i	-4	i	-0.02	i	/	/
O=S(=O)(Cc1ccccc1)Nc1ccc(S(=O)(=O)NCC2CCCO2)cc1 (centres undefined)	i	i	-2	i	-0.97	i	/	/
Cc1ccc(N(C(=O)Nc2ccccc2)C2=NCCC2)cc1	i	i	-5	i	0.79	i	/	/
CC1CCCC(=NNC(=O)C2COc3ccccc3O2)C1 (centres undefined)	i	/	/	/	/	/	/	/
Cc1ccc(SCC(=O)N2c3ccccc3Sc3ccccc32)cc1	-9.6*	i	-8	i	0.08	i	105*	0.16*
O=C(NCc1ccco1)c1cccc(S(=O)(=O)N2CCc3ccccc32)c1	i	i	-7	i	-0.7	i	/	/
COC(=O)c1nc(NC(=S)NC(=O)c2cccs2)sc1C	i	i	-4	i	1.2	i	/	/
Cc1ccc(C)c(NS(=O)(=O)c2cc(C(=O)NCCSC3CCCCC3)ccc2C)c1	-10*	i	-5	-7.9*	-0.93	i	110*	i
O=C(N/N=C/c1ccccc1F)c1cccc(NC(=O)c2ccccc2Cl)c1	-8.8*	i	-10	i	1.2	i	107*	0.16*
CCN(C(=O)c1ccco1)c1nc(CC(=O)Nc2ccc(Cl)cc2)cs1	i	i	0	i	2.1	i	/	/
Cc1cccc(N2C(=O)CC(Sc3nc(C)c4c(n3)CCCC4)C2=O)c1 (centres undefined)	i	i	-10	i	-0.04	i	/	/
COC(=O)c1sc(-c2ccccc2)cc1NC(=O)C1CC1	i	i	-2	i	-0.13	i	/	/
CCC(C(=O)NCCc1ccc(C)cc1)n1nc(C)c2c(C)n(-c3ccccc3)nc2c1=O (centres undefined)	-9.4*	i	-5	i	-0.03	i	99*	i
CC(C)n1ncc2c(C(=O)Nc3cccc(C#N)c3)cc(C3CC3)nc21	-12*	/	/	/	/	/	118*	0.13*
CC(NC(=O)Cc1ccc(S(=O)(=O)N2CCOCC2)s1)c1ccc(Cl)c(Cl)c1 (centres undefined)	i	i	-16	i	-2.6	i	/	/
O=C1OC(c2ccccc2)(c2ccc3cc(O)ccc3c2)c2ccccc21 (centres undefined)	-16*	/	/	/	/	/	128*	0.11*
CCOC(=O)C1=C(CSc2nc3c(cc2C#N)CN(C)CC3)OC(N)=C(C#N)C1c1ccc(Cl)cc1 (centres undefined)	i	i	-7	i	0.38	i	/	/
C=CCn1c(SCC(N)=O)nnc1-c1cccc(Br)c1	i	i	-6	i	-0.5	i	/	/
Cc1cccc2[nH]c(CCNC(=O)C3CCC(=O)N(CCc4cccc(F)c4)C3)nc12 (centres undefined)	i	i	-8	i	0.01	i	/	/
CN1CCC(C(=O)N2CCCC(C(=O)c3ccc4c5c(cccc35)CC4)C2)CC1 (centres undefined)	i	i	-7	i	0.11	i	/	/
